In publication PMC3662472 (Basic research in cardiology, 2012):
“Also recorded” adds a separate entry of the source. Read-outs that look alike come from different tables or passages of the source. Ends that are not written are not given here.

How the values were obtained:
[1] = system: Cx43 hemichannels (cultured pig ventricular cardiomyocytes); assay type: cell-based; conditions: Vm +70 mV, siCx43 n = 9, siCx43scr n = 6, MOCK n = 3, ***P < 0.001 siCx43 versus MOCK and siCx43scr
[2] = system: porcine Cx43 gene gja1 / Cx43 expression; assay: Cx43 expression; assay type: cell-based; conditions: cultured pig ventricular cardiomyocytes
Panx1 HCs = conditions: 20 μM; ref [6]; cited from earlier work
[3] = target: Cx43 hemichannels (HeLa-Cx43 cells) (Mus musculus, UniProt P23242); assay type: cell-based; conditions: for Qm (% normalized to average before peptide addition), time course: repeated Vm steps to +70 mV, n = 3; for Qm versus control / HC-mediated unitary events: concentration not given; for Qm versus control: Vm +70 mV (30 s); for Qm at steady state (reduction to, % of value before peptide): n = 5
Sequence of Cx43 hemichannels (HeLa-Cx43 cells) (P23242 whole entry): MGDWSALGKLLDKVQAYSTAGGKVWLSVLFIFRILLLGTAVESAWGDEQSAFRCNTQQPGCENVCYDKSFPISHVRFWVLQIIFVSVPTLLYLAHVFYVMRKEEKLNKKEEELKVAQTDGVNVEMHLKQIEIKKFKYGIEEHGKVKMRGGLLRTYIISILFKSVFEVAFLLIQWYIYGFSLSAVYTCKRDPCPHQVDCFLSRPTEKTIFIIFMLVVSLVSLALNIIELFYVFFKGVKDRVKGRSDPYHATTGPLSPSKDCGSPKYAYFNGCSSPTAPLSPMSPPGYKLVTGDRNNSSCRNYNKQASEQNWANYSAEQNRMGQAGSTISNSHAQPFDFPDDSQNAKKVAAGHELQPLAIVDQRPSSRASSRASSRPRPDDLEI
Outline: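 HeLa cells stably express mouse Cx43 from a CMV vector and are kept in DMEM with 20 % FBS, 2 mM glutamine and 1 μg/mL puromycin. In whole-cell clamp (1–3 MΩ pipettes, pH 7.2, 50 nM Ca2+, 1 kHz filter), peptide is pre-incubated 30 min or added during recording. Qm is integrated unitary current over each step, normalized to pre-peptide or […] control. Mean ± SEM, ANOVA/Bonferroni or t test.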

[4] = system: Cx43 hemichannels (pig ventricular cardiomyocytes); assay: Unitary hemichannel currents in isolated pig left ventricular cardiomyocytes; assay type: cell-based; conditions: Vm −70 to +80 mV
[5] = scrambled peptide, Vm +70 mV, HeLa-Cx43

## 5′-AGAGAUACGAACAAGAGAG-3′ [siCx43^scr]
[1]
  Cx43 HC unitary current activity (Qm): no effect
[2]; scrambled siRNA
  effect on Cx43 expression: no effect

## 5′-GAAAGAGGAGGAACUCAAA-dTdT-3′ [siCx43]
[1]; listed as siRNA directed against Cx43
  Cx43 HC unitary current activity (Qm): significantly inhibited
[2]; *P < 0.05 versus siCx43scr and MOCK
  Cx43 expression, % of control (MOCK): 50%
[2]; siRNA 24 h
  Cx43 expression knockdown: ~ 50%

## CC1(C)[C@@H](OC(=O)CCC(=O)O)CC[C@]2(C)[C@H]3C(=O)C=C4[C@@H]5C[C@@](C)(C(=O)O)CC[C@]5(C)CC[C@@]4(C)[C@]3(C)CC[C@@H]12 [carbenoxolone]
Panx1 HCs
  block of Panx1 HCs: known to block Panx1 HCs
[3]; 100 μM, Vm = +70 mV, HeLa-Cx43
  unitary current activity: rapidly disappeared
[4]; 20 μM
  unitary current events in cardiomyocytes: not influenced; also recorded: not affected
[4]; 20 μM, listed as Carbenoxolone
  unitary current events in cardiomyocytes: no effect
[4]; 100 μM
  unitary current events in cardiomyocytes: acted inhibitory; also recorded: clearly inhibited the currents

## PSFDSRHCIVKYV [SGap26]
[3]; 1 mM, Vm +70 mV, HeLa-Cx43
  inhibition of Qm at 1 mM: strong inhibition
[3]; concentration range at which Gap26 displayed inhibition
  inhibitory effect on Qm over concentration range: did not exhibit inhibitory effects
[3]
  Qm (% normalized to average before peptide addition), time course: around 100%
[3]; scrambled peptide, HeLa-Cx43
  Qm versus control: not different from control
[3]; [5]
  HC-mediated unitary events: did not reveal any inhibition
[3]; time course, Vm steps to +70 mV, scrambled peptide
  Qm decay over time: did not cause any Qm decay

## SRPTEKTIFII [Gap27, SRPTEKTIFII]
[3]
  IC50: ~161 µM
[3]; 300 μM, Vm steps to +70 mV, **P < 0.01 versus SGap27
  Qm at steady state (reduction to, % of value before peptide): ~ 15%

## TFEPIRISITK [SGap27]
[3]; concentration dependence, Vm +70 mV, HeLa-Cx43
  effect on Qm versus concentration: did not affect Qm unless it was applied at 1 mM concentration
[3]
  Qm (% normalized to average before peptide addition), time course: around 100%
[3]; scrambled peptide, HeLa-Cx43
  Qm versus control: not different from control
[3]; [5]
  HC-mediated unitary events: did not reveal any inhibition

## VCYDKSFPISHVR [Gap26, VCYDKSFPISHVR]
[3]
  IC50: ~81 µM
[3]; 250 μM, Vm steps −30 to +70 mV, *P < 0.05 versus SGap26
  Qm at steady state (reduction to, % of value before peptide): ~ 35%
